Compounds with a hit are over-represented: about 3.5% of the library has one in this group of screens.
RGS4 pot: RGS4 potentiators or activators, primary screen, cell-based, HEK293 M3R inducible RGS4, calcium flux. carbachol calcium flux Fluo4; stronger effect = lower value. B-score at 10 µM. hit rate 0.92% among 310,000. AID 463111, 2010;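 active = B-score of the integrated calcium signal more than 4 SD below the library mean, with starting fluorescence not abnormally high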;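 note: negative B-score means reduced calcium response which marks RGS4 activation or potentiation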
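Detection: kinetic calcium fluorescence imaging with Fluo4-AM dye, 2 µM / Material: HEK293 cells with stable M3R and inducible RGS4 / Schedule: recording 10 s baseline at 1 Hz, 100 s post-agonist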
MrgX1 PAM: positive allosteric modulators of MrgX1, primary screen, HEK293 cells, Fluo-4 calcium flux; hit rate 0.63% among 310,000; B-score at 10 µM; FDSS; stronger effect = higher value; AID 588675, 2011; Mas-related G-protein coupled receptor member X1 (Homo sapiens), Q96LB2;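 active = plate-corrected calcium response at least 3 library SD above typical, normal starting fluorescence, not activating the receptor alone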;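 note: compound read alongside a low EC10 to EC30 dose of BAM8-22 agonist; peak minus trough fluorescence over baseline measured at the second addition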
Target sequence (Q96LB2 whole entry, looked up): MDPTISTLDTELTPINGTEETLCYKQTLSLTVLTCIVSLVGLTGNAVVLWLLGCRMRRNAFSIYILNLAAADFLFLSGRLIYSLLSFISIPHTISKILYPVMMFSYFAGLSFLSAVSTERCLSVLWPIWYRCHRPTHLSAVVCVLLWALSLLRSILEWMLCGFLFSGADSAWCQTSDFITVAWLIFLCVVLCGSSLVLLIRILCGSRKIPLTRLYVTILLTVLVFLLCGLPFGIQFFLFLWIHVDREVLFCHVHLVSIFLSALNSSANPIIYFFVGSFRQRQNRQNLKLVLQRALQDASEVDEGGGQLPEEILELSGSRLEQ
MrgX1 agonist: agonists of human MrgX1 receptor, primary screen, HEK293 cells, Fluo-4 calcium flux. Mas-related G-protein coupled receptor member X1 (Homo sapiens), Q96LB2. Fluo-4 calcium fluorescence, agonist mode; stronger effect = higher value. B-score at 10 µM. hit rate 0.44% among 310,000. AID 588627, 2011;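 active = calcium response B-score plate-corrected fluorescence ratio at least 3 library SD, with starting fluorescence B-score inside 5 SD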
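Material: MrgX1-expressing HEK293 cells / Dosing: compound as first of three additions / Incubation: overnight seeding, then 1 h dark dye loading / Signal: Fluo-4 NW calcium fluorescence / Evaluation: B-scored fluorescence response ratio / Benchmarks: positive and negative control wells on each plate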
RGS4 block: RGS4 inhibitors, primary screen, cell-based, HEK293 M3R inducible RGS4, calcium flux. Fluo-4 calcium flux; stronger effect = higher value; triggered by carbachol at its EC20. B-score at 10 µM. Regulator of G-protein signaling 4 (Homo sapiens), P49798. hit rate 0.45% among 310,000;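 active = B-score, a plate-corrected calcium signal, over three deviations above library mean, with baseline fluorescence within five deviations of library mean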;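 note: RGS4 expression induced by doxycycline in cells with stable M3 receptor; B-score is computed from the integrated fluorescence ratio over baseline after carbachol; higher B-score means a larger calcium signal and so more RGS4 inhibition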
Target sequence (P49798 whole entry, looked up): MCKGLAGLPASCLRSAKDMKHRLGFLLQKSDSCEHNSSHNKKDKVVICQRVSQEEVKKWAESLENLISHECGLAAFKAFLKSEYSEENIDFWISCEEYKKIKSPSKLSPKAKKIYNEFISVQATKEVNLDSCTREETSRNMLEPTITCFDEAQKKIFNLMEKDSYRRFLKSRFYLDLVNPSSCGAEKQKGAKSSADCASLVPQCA
MrgX1 antag: antagonists of human MrgX1 receptor, primary screen, HEK293 cells, Fluo-4 calcium flux. Mas-related G-protein coupled receptor member X1 (Homo sapiens), Q96LB2. BAM8-22 antagonism; stronger effect = lower value. B-score at 10 µM. hit rate 1.3% among 310,000. AID 588676, 2011;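 active = calcium-response B-score plate-corrected more than 3 library SD below zero, starting fluorescence within 5 deviations, no agonist response on first addition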;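 note: peak minus trough fluorescence over baseline after final BAM8-22 challenge near maximal dose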
Hits are given with their value; 0 = inactive; - = no result shown.

SMILES | RGS4 pot | MrgX1 PAM | MrgX1 agonist | RGS4 block | MrgX1 antag
O=C(Nc1ccc(CN2CCCCC2)cc1)c1cc(Br)ccc1Cl | 0 | 0 | 0 | 0 | -5.5
O=C1/C(=C/C=C/c2ccco2)SC(=S)N1c1ccc(O)cc1 | 0 | 16 | 0 | 0 | 0
O=C(NCC1CCCO1)c1cc2c([nH]c3ccccc32)c(-c2cccc(Cl)c2)n1 (stereo not given) | -9.2 | 0 | 0 | 0 | 0
CNC(=O)c1ccc(NC(=O)/C=C/c2cccc(F)c2)cc1 | 0 | 0 | 0 | 0 | 0
Cc1ccc(-c2nn(-c3ccccc3)cc2CNCc2ccccc2)cc1 | 0 | 0 | 0 | 0 | 0
Cc1cc(C)nc(N2CCC(C(=O)N3CCN(c4cc(Cl)ccc4C)CC3)CC2)n1 | -7.3 | 0 | 0 | 0 | 0
O=C(Nc1ccccc1)C1=C[C@H](c2ccccc2)C[C@H](OCc2ccc(CO)cc2)O1 | 0 | 7.32 | 0 | 0 | 0
Cc1cccc(C)c1-n1c(C)cc(/C=N\Nc2ccc([N+](=O)[O-])cn2)c1C | 0 | 0 | 0 | 0 | -5
Cc1ccc(NC(=O)CNC(=O)c2cccs2)c(O)c1 | 0 | 0 | 0 | 0 | 0
COc1ccc(NC(=O)CCN2CCN(Cc3ccccc3)CC2)c(OC)c1 | 0 | 0 | 0 | 0 | 0
CCCCNC(=O)Cn1nc([N+](=O)[O-])c([N+](=O)[O-])c1C | 0 | 0 | 0 | 0 | -5.4
O=C(Nc1ccc2c(c1)C(=O)N(c1ccccc1)C2=O)C1CCCO1 (stereo not given) | 0 | 0 | 0 | 0 | 0
COc1ccc(NC(=O)CN2C(=O)/C(=C3\SC(=S)N(C4CCS(=O)(=O)C4)C3=O)c3ccccc32)cc1 (stereo not given) | 0 | 10.9 | 0 | 0 | 0
Cc1ccc(Cc2nnc(SCC(=O)Nc3ccccc3Cl)[nH]c2=O)cc1 | 0 | 0 | 0 | 0 | 0
Cc1ccc(S(=O)(=O)NC(C(=O)Oc2ccc3c(C(F)(F)F)cc(=O)oc3c2)c2ccccc2)cc1 (stereo not given) | 0 | 0 | 0 | 0 | 0
COc1cc(NC(=O)CN(C)C2CCCCC2)c(C)cc1[N+](=O)[O-] | 0 | 0 | 0 | 0 | -5.2
Nc1nc(Cl)cc(NCCc2ccccc2)n1 | 0 | 0 | 0 | 0 | 0
COC(=O)/C=C1\OC(c2ccccc2)=CC1=O | 0 | 0 | 0 | 26 | 0
O=C(/C=C/c1cccnc1)c1ccc(NC(=O)c2cccc(Br)c2)cc1 | 0 | 7.07 | 0 | 0 | 0
O=C(OCn1ncc(Br)c(Br)c1=O)c1c(F)cccc1F | 0 | 0 | 0 | 5.4 | 0
O=[N+]([O-])c1cccc(S(=O)(=O)N/N=C/c2ccc(O)cc2)c1 | 0 | 6.6 | 0 | 0 | 0
CSc1ncccc1C(=O)N1CCCC(N2CCN(c3ccccc3F)CC2)C1 (stereo not given) | 0 | 0 | 0 | 0 | 0
CC(=O)Nc1ccc(NC(=O)C(C)OC(=O)/C(C#N)=C/c2ccc(N(C)C)cc2)cc1 (stereo not given) | 0 | 0 | 0 | 0 | 0
Cc1nc(S/C(=C/c2ccc(-c3ccc(Cl)cc3)o2)C(=O)O)n[nH]1 | 0 | 0 | 0 | 0 | 0
COc1ccc(NS(=O)(=O)c2cccc(C(=O)NCC(c3ccccc3)N(C)C)c2)cc1 (stereo not given) | 0 | 0 | 0 | 0 | -5.04
SMILES | RGS4 pot | MrgX1 PAM | MrgX1 agonist | RGS4 block | MrgX1 antag
CC(NC(=O)CCC1COc2ccccc2O1)c1ccccc1 (stereo not given) | 0 | 0 | 0 | 0 | 0
O=C(Nc1ccc(Cl)c(Cl)c1)Nc1ccc(Br)cc1F | 0 | 0 | 0 | 0 | -5.18
Cc1cc(N=Nc2c(O)c3ccccc3[nH]c2=O)ccc1N=Nc1ccc(C(=O)N(C)C)cc1 | -7.8 | - | - | 0 | -
COc1cccc(CNC(=S)Nc2cc(OC)ccc2OC)c1 | 0 | 0 | 0 | 0 | 0
CCOc1c(C=C(C#N)C#N)c2ccccc2n1CC | 0 | 0 | 0 | 0 | -5.39
O=C(Cc1ccc(Cl)cc1)N1CCC2(CC1)NCCc1[nH]cnc12 | 0 | 0 | 0 | 0 | 0
C=CC[n+]1c(-c2ccc(OC)c(OC)c2)csc1NNC(=O)Nc1ccccc1 | 0 | 0 | 0 | 0 | -4.6
NC(=S)Nc1cccc2cc3ccccc3cc12 | 0 | 0 | 0 | 0 | 0
CC(C)C(C(=O)O)N1C(=O)/C(=C/C=C/c2ccco2)SC1=S (stereo not given) | 0 | 0 | 0 | 0 | -5.3
CCOc1ccc(N=C2C(=O)N(CN3CCOCC3)c3ccccc32)cc1 | 0 | 0 | 33.1 | 0 | 0
O=C1Nc2ccccc2C1(O)C/C(=N/O)c1ccccc1 (stereo not given) | 0 | 0 | 0 | 0 | -7.5
COc1ccccc1NS(=O)(=O)c1cc(C(=O)NCc2ccncc2)ccc1C | 0 | 0 | 0 | 0 | 0
Nc1nc(Nc2cccc(Cl)c2)nc(NCCO)c1[N+](=O)[O-] | 0 | 0 | 0 | 0 | 0
CCOC(=O)C(=O)Nc1cc(C)on1 | 0 | 0 | 0 | 0 | 0
CCC1Oc2ccc(C)cc2N(CC(=O)NCCN2CCOCC2)C1=O (stereo not given) | 0 | 0 | 0 | 0 | 0
CC(=O)Cc1cc(O)c2ccccc2c1OC(=O)c1ccccc1 | 0 | 0 | 0 | 0 | 0
O=C(NC(=S)Nc1ccccc1N1CCOCC1)c1ccccc1F | 0 | 0 | 0 | 0 | 0
O=C(Nc1ccc(N2CCOCC2)c(F)c1)c1cccs1 | 0 | 0 | 0 | 0 | 0
O=C(O)C(NS(=O)(=O)c1ccc(F)cc1)c1ccccc1 (stereo not given) | 0 | 0 | 0 | 0 | 0
COc1cccc(C2=NOC(C(=O)NCCCn3ccnc3)C2)c1 (stereo not given) | 0 | 0 | 0 | 0 | -6.55
O=c1cc(N2CCCCC2)c(-c2ccccc2)nn1Cc1ccccc1Cl | -7.13 | 0 | 0 | 0 | 0
COc1ccc(CNc2ncnc3c2[nH]c2ccccc23)cc1 | 0 | 0 | 0 | 0 | 0
CN(C)Cc1nc2c(c(=O)[nH]1)C1(CCCCC1)Cc1ccccc1-2 | 0 | 0 | 0 | 0 | 0
COc1ccc(C(=O)C(CCCCC(CN(C)C)C(=O)c2ccc(OC)cc2)CN(C)C)cc1 (stereo not given) | 0 | 0 | 0 | 0 | 0
CCN(CC)c1ccc(/C=C(/C#N)C(=O)NCc2ccccc2)o1 | 0 | 7 | 0 | 0 | 0
CO[C@H]1O[C@H](CBr)[C@@H](OC(=O)c2ccccc2)[C@H](O)[C@H]1O | 0 | 0 | 0 | 0 | 0
CC(C)c1ccc(N(CCc2ccccn2)C(=O)C(C)(C)C)cc1 | 0 | 0 | 0 | 0 | 0
